According to ChEMBL document CHEMBL4814013, “Scaffold repurposing of fendiline: Identification of potent KRAS plasma membrane localization inhibitors” (Eur J Med Chem, 2021):
Each block holds one compound with its values, some of them ahead of it. The source made the active and inactive calls. The rule behind the calls is not given here.

Assays:
[1] = tested on: MEF; assay: Antiproliferative activity against mouse MEF cells expressing KRAS G12V mutant assessed as reduction in cell growth incubated for 72 hrs by CyQuant proliferation assay; format: functional, cell-based
In short: (§1)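 Cells seeded in 96-well plates; after 24 h fresh growth medium with 0.1% DMSO vehicle or drug added (highest dose 30 µM for cancer lines), grown 72 h at 37 °C, 5% CO2. Live cell number measured by CyQUANT fluorescence. IC50 from three independent experiments. MEFs were isogenic lines carrying oncogenic BRAF or KRAS.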

[2] = tested on: Mus musculus; assay: In vivo inhibition of ASM in nu/nu mouse xenografted with human MIA PaCa-2 cells harboring KRAS mutation assessed as increase in SM accumulation in tumor at 12.5 mg/kg, ip administered once daily for 5 days with 2 days break by GFP-lysenin staining based confocal laser microscopy; format: functional, organism-based; conditions: time 5.0 day
In short: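 Sections of MiaPaCa-2 xenograft tumors from i.p.-treated nu/nu mice (12.5 mg/kg) stained with GFP-tagged lysenin to detect sphingomyelin.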

[3] = Toxicity in nu/nu mouse xenografted with human MIA PaCa-2 cells assessed as effect on body weight at 1 to 5 mg/kg, ip administered once daily for 5 days with 2 days break; format: organism-based; conditions: in vivo, 120 h, dose 1-5 mg/kg, time 5 day
[4] = Antiproliferative activity against human MOH cells expressing KRAS mutant assessed as reduction in cell growth incubated for 72 hrs by CyQuant proliferation assay; format: functional, cell-based; in short: as §1
[5] = tested on: SK-CO-1; assay: Antiproliferative activity against human SK-CO-1 cells expressing mutant KRAS assessed as reduction in cell growth incubated for 72 hrs by CyQuant proliferation assay; format: functional, cell-based; conditions: SK-CO-1, 72 h; in short: as §1
[6] = tested on: MEF; assay: Antiproliferative activity against mouse MEF cells expressing KRAS G12D mutant assessed as reduction in cell growth incubated for 72 hrs by CyQuant proliferation assay; format: functional, cell-based; in short: as §1
[7] = tested on: KLE; assay: Antiproliferative activity against human KLE cells expressing wild type KRAS assessed as reduction in cell growth upto 30 uM incubated for 72 hrs by CyQuant proliferation assay; format: functional, cell-based; conditions: dose microM <=30, time 72.0 hrs; in short: as §1
[8] = tested on: MDCK; assay: Reduction in expression of human GFP-tagged ASM transfected in dog MDCK cells at 5 uM incubated for 48 hrs by western blot analysis; format: functional, cell-based; conditions: Canis lupus familiaris
In short: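 SMPD1-GFP-expressing MDCK cells treated 48 h with 5 µM compound, washed in cold PBS and lysed in Tris pH 7.5 buffer with NaF, EGTA, DTT, vanadate, 1% NP40 and protease inhibitors. 20 µg of protein resolved by SDS-PAGE and immunoblotted. Signals detected by enhanced chemiluminescence and quantified by densitometry.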

[9] = tested on: MDCK; assay: Inhibition of ASM in dog MDCK cells co-expressing recombinant full length mGFP-tagged KRAS G12V mutant and mCherry-CAAX assessed as reduction in plasma membrane localization of KRAS mutant at 1 uM incubated for 48 hrs followed by incubation with recombinant ASM in continued presence of compound for 60 mins by confocal microscopic analysis; format: cell membranes; conditions: Canis lupus familiaris, time 49.0 hrs
In short: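 MDCK cells stably co-expressing mGFP-KRAS G12V and mCherry-CAAX seeded on glass coverslips and grown 48 h with or without compound. Medium then replaced with fresh medium containing 2 units/mL recombinant ASM, drug continued, for 60 min. Cells mounted in mowiol and imaged by confocal microscopy. Mislocalization scored by Manders coefficient.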

[10] = tested on: MIA PaCa-2; assay: Antitumor activity human MIA PaCa-2 cells harboring KRAS mutation xenografted in nu/nu mouse assessed as induction of apoptosis by measuring increase in cleaved caspase 3 level in tumor at 1 to 5 mg/kg, ip administered once daily for 5 days with 2 days break by immunohistochemistry; format: functional, organism-based; conditions: dose 1-5 mg/kg, time 5.0 day
In short: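 Paraffin tumor sections of 4–5 µm were deparaffinized and given heat antigen retrieval in 10 mM sodium citrate. Endogenous peroxidase was quenched and sections blocked in 2.5% normal goat serum. Primary antibody (pERK or cleaved caspase 3) applied overnight at 4 °C, biotinylated secondary 1:250 for 45 min at rt, then ABC reagent 30 min and DAB development. Rabbit IgG served as control.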

[11] = tested on: NCI-H522; assay: Antiproliferative activity against human NCI-H522 cells expressing wild type KRAS assessed as reduction in cell growth incubated for 72 hrs by CyQuant proliferation assay; format: functional, cell-based; conditions: NCI-H522, 72 h; in short: as §1
[12] = tested on: MEF; assay: Cytotoxicity against mouse MEF cells expressing BRAF V600E mutant and wild type KRAS assessed as reduction in cell growth incubated for 72 hrs by CyQuant proliferation assay; format: functional, cell-based; in short: as §1
[13] = tested on: BXPC-3; assay: Antiproliferative activity against human BXPC-3 cells expressing wild type KRAS assessed as reduction in cell growth incubated for 72 hrs by CyQuant proliferation assay; format: functional, cell-based; conditions: BXPC-3, 72 h; in short: as §1
[14] = tested on: MDCK; assay: Inhibition of ASM in dog MDCK cells co-expressing recombinant full length GFP-tagged LactC2 and mCherry-CAAX assessed as reduction in plasma membrane localization of LactC2 incubated for 48 hrs by confocal microscopic analysis; format: cell membranes; conditions: Canis lupus familiaris
In short: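 MDCK cells stably co-expressing mGFP-KRAS G12V or mGFP-LactC2 with mCherry-CAAX (HRAS 179–189 C181S/C184S) grown on coverslips in DMEM/10% FBS. Treated 48 h with 0.1% DMSO or graded drug, fixed in 4% paraformaldehyde, then quantitative confocal imaging. Mislocalization scored as the Manders fraction of mCherry-CAAX co-localizing with the GFP probe. IC50 and Emax from three independent experiments.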

[15] = tested on: NCI-H1975; assay: Antiproliferative activity against human NCI-H1975 cells expressing wild type KRAS assessed as reduction in cell growth incubated for 72 hrs by CyQuant proliferation assay; format: functional, cell-based; conditions: NCI-H1975, 72 h; in short: as §1
[16] = tested on: MDCK; assay: Cytotoxicity against dog MDCK cells at 30 uM; format: functional, cell-based; conditions: Canis lupus familiaris
[17] = tested on: Mus musculus; assay: In vivo inhibition of Ca2+ channel in nu/nu mouse xenografted with human MIA PaCa-2 cells harboring KRAS mutation assessed as blood vessel dialation in tumor at 1 to 5 mg/kg, ip administered once daily for 5 days with 2 days break by immunostaining; format: functional, organism-based; conditions: dose 1-5 mg/kg, time 5.0 day

IC50 [5]: 3 µM
inhibition [9]: inactive
IC50 [11]: 27.3 µM
IC50 [13]: 5.5 µM
inhibition [14]: Active
IC50 [15]: > 30 µM
SMILES: COc1ccc([C@@H](C)N(CC=C(c2ccccc2)c2ccccc2)CCN2CCCC2)cc1
IC50 [1]: 2600 nM
inhibition [2]: Active
Activity [3]: Non-Toxic
IC50 [4]: 3.6 µM
IC50 [6]: 3.9 µM
Activity [7]: inactive
inhibition [8]: Active
Activity [10]: Active
IC50 [12]: 8.5 µM
Activity [16]: Active
inhibition [17]: inactive

SMILES: COc1ccc([C@@H](C)N(CC=C(c2ccccc2)c2ccccc2)CCCN2CCN(C)CC2)cc1
IC50 [1]: 2900 nM
inhibition [2]: inactive
Activity [3]: Non-Toxic
IC50 [4]: 3.8 µM
IC50 [5]: 3.5 µM
IC50 [6]: 2.4 µM
Activity [7]: inactive
inhibition [8]: inactive
inhibition [9]: inactive
Activity [10]: Active
IC50 [11]: 23.5 µM
IC50 [12]: 7.9 µM
IC50 [13]: 5.3 µM
inhibition [14]: Active
IC50 [15]: > 30 µM
Activity [16]: Active
inhibition [17]: inactive
